# Measurements of several laboratories.
# Each line is one published result; the experiments were not run side by side. pEC50: −log10 of the molar value.
# Cell line: A549
# Observed: cell growth or viability
SMILES,method,concentration,time,measurement,result
C[C@]12CC[C@@H]3c4ccc(O)cc4CC[C@H]3[C@@H]1CC[C@@H]2O,ATP luminescence,,72 h,EC90,56.1 µM
CNS(=O)(=O)Nc1nccc(Cc2c(C)c3ccc(Oc4ncccn4)cc3oc2=O)c1F,CCK-8,,,GI50,5.07 µM
O=C(CN1C(=O)/C(=C/C2CC2)SC1=S)Nc1ccccc1,MTT,10 µM,,inhibition,28.9%
Cn1c(=O)c(NN=C2C(=O)Nc3ccc(Cl)cc32)nc2ccccc21,,30 µM,,inhibition,27.1%
COc1cccc2c1C(=O)c1c(O)c3c(c(O)c1C2=O)C[C@@](O)(C(=O)CO)C[C@@H]3O[C@H]1C[C@H](N)[C@H](O)[C@H](C)O1,SRB,,48 h,GI50,< 10 µg/mL
COc1cccc(NC(=O)CN2C(=O)/C(=C/c3ccccc3)SC2=S)c1,MTT,10 µM,,inhibition,26.3%
CS(=O)(=O)CCNCc1ccc(-c2ccc3ncnc(Nc4ccc(OCc5cccc(F)c5)c(Cl)c4)c3c2)o1,MTT,,72 h,pEC50,4.17
COC(C)(C)CCC[C@](C)(O)[C@H]1CC[C@]2(C)[C@@H]1[C@H](O)C[C@@H]1[C@@]3(C)CC[C@H](O)C(C)(C)[C@@H]3CC[C@]12C,MTT,,72 h,IC80,35.9 µM
COc1ccc2c(c1)C(=NNc1nnc(Cc3ccccc3)c3ccccc13)C(=O)N2,,30 µM,,inhibition,13.5%
O=C(/C=C/c1ccc2c(ccn2S(=O)(=O)c2ccccc2)c1)NO,SRB,,48 h,GI50,1 µM
CC(C)=CCC[C@](C)(O)[C@H]1CC[C@]2(C)[C@@H]1[C@H](O)C[C@@H]1[C@@]3(C)CC[C@H](O[C@@H]4O[C@H](CO)[C@@H](O)[C@H](O)[C@H]4O[C@@H]4O[C@H](CO)[C@@H](O)[C@H](O)[C@H]4O)C(C)(C)[C@@H]3CC[C@]12C,MTT,,72 h,IC20,> 100 µM
COc1ccccc1OCCNCC(O)COc1cccc2[nH]c3ccccc3c12 (stereo not shown),CCK-8,100 µM,72 h,viability,< 50%
CC(C)c1ccc(/C=C2\SC(=S)N(CC(=O)Nc3ccccc3)C2=O)cc1,MTT,10 µM,,inhibition,22.5%
CC1=C(C(=O)OC(C)C)C(c2cccc([N+](=O)[O-])c2)C(C(=O)OC2CN(C(c3ccccc3)c3ccccc3)C2)=C(N)N1 (stereo not shown),CCK-8,100 µM,72 h,viability,< 50%
COc1ccc(-c2nc(NN=C3C(=O)Nc4ccc(F)cc43)c3ccccc3n2)cc1OC,,30 µM,,inhibition,4.9%
O=C(CN1C(=O)/C(=C/c2cccc(O)c2)SC1=S)Nc1ccccc1,MTT,10 µM,,inhibition,14.5%
CCCCc1nc(Cl)c(CO)n1Cc1ccc(-c2ccccc2-c2nn[nH]n2)cc1,MTT,,72 h,pEC50,4.20
Cn1c(=O)c(NN=C2C(=O)Nc3ccc(F)cc32)nc2ccccc21,,30 µM,,inhibition,53.2%
O=C(CN1C(=O)/C(=C/c2ccccn2)SC1=S)Nc1ccccc1,MTT,10 µM,,inhibition,32.6%
